# Test results as given in ChEMBL document CHEMBL5724801, “EUbOPEN Chemogenomics Library - Multiplex” (2024).
# Values joined by “and” are separate entries in the source; they are usually repeats but may differ in a detail not shown here. Identical values can stand only once.
# System: U2OS
# Assay: Multiplex assay against U2OS
# Format: toxicity, cell-based
# Conditions: human
# In short: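 Per cents of healthy-nucleus cells form the tubulin, mitochondrial-mass and membrane-permeability phenotype values. Live cells were stained at seeding with Hoechst33342, BioTracker Green Microtubule Cytoskeleton Dye, MitoTracker Red and Annexin V Alexa Fluor 680. After compound addition they were imaged on a CQ1 microscope at 37°C and 5% CO2, and CellPathfinder machine-learning gating split them into Hoechst high-intensity objects or normal cells, normal cells into healthy, pyknosed or fragmented nuclei, and pyknosed cells into mitotic or apoptotic.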
# [1] = 12 h, 1 µM, compound concentration 1 uM
# [2] = 12 h, 10 µM, compound concentration 10 uM
# [3] = 24 h, 1 µM, compound concentration 1 uM
# [4] = 24 h, 10 µM, compound concentration 10 uM
# [5] = 48 h, 1 µM, compound concentration 1 uM
# [6] = 48 h, 10 µM, compound concentration 10 uM
compound,measurement,setting,value
CC(C)c1ccc(/C=N/NC(=O)c2ccc(O)cc2)cc1,Population Apoptotic (%),[1],41.67% and 26.09%
same,Population Fragmented Nuclei (%),[1],0.58% and 4.67%
same,Population Healthy Nuclei (%),[1],88.92% and 80%
same,Population Hoechst High Intensity Objects (%),[1],0%
same,Population Membrane Permeable-Phenotype (%),[1],2.62% and 5.83%
same,Population Mitochondria Different-Phenotype (%),[1],0% and 12.5%
same,Population Mitotic Cells (%),[1],58.33% and 73.91%
same,Population Normal (%),[1],100%
same,Population Pyknosed Nuclei (%),[1],10.5% and 15.33%
same,Population Tubulin-Different-Phenotype (%),[1],1.64% and 1.67%
same,Total Cell Count,[1],343 and 150
same,Population Apoptotic (%),[2],32.5% and 45%
same,Population Fragmented Nuclei (%),[2],1.02% and 0%
same,Population Healthy Nuclei (%),[2],88.75% and 85.4%
same,Population Hoechst High Intensity Objects (%),[2],0%
same,Population Membrane Permeable-Phenotype (%),[2],2.88% and 2.56%
same,Population Mitochondria Different-Phenotype (%),[2],0% and 5.98%
same,Population Mitotic Cells (%),[2],67.5% and 55%
same,Population Normal (%),[2],100%
same,Population Pyknosed Nuclei (%),[2],10.23% and 14.6%
same,Population Tubulin-Different-Phenotype (%),[2],2.59% and 0%
same,Total Cell Count,[2],391 and 137
same,Population Apoptotic (%),[3],30.95% and 46.15%
same,Population Fragmented Nuclei (%),[3],2.35% and 1.61%
same,Population Healthy Nuclei (%),[3],88.68% and 84.41%
same,Population Hoechst High Intensity Objects (%),[3],0%
same,Population Membrane Permeable-Phenotype (%),[3],1.69% and 3.18%
same,Population Mitochondria Different-Phenotype (%),[3],0.48% and 8.92%
same,Population Mitotic Cells (%),[3],69.05% and 53.85%
same,Population Normal (%),[3],100%
same,Population Pyknosed Nuclei (%),[3],8.97% and 13.98%
same,Population Tubulin-Different-Phenotype (%),[3],1.69% and 0.64%
same,Total Cell Count,[3],468 and 186
same,Population Apoptotic (%),[4],51.02% and 50%
same,Population Fragmented Nuclei (%),[4],1.12% and 2.26%
same,Population Healthy Nuclei (%),[4],89.72% and 86.44%
same,Population Hoechst High Intensity Objects (%),[4],0%
same,Population Membrane Permeable-Phenotype (%),[4],1.88% and 2.61%
same,Population Mitochondria Different-Phenotype (%),[4],0% and 3.92%
same,Population Mitotic Cells (%),[4],48.98% and 50%
same,Population Normal (%),[4],100%
same,Population Pyknosed Nuclei (%),[4],9.16% and 11.3%
same,Population Tubulin-Different-Phenotype (%),[4],1.25% and 0%
same,Population Apoptotic (%),[5],38.46% and 51.11%
same,Population Fragmented Nuclei (%),[5],2.73% and 1.73%
same,Population Healthy Nuclei (%),[5],87.74% and 85.3%
same,Population Hoechst High Intensity Objects (%),[5],0.1% and 0%
same,Population Membrane Permeable-Phenotype (%),[5],0.6% and 3.04%
same,Population Mitochondria Different-Phenotype (%),[5],0.12% and 6.42%
same,Population Mitotic Cells (%),[5],61.54% and 48.89%
same,Population Normal (%),[5],99.9% and 100%
same,Population Pyknosed Nuclei (%),[5],9.54% and 12.97%
same,Population Tubulin-Different-Phenotype (%),[5],0.6% and 1.35%
same,Total Cell Count,[5],955 and 347
same,Population Apoptotic (%),[6],46.51% and 53.12%
same,Population Fragmented Nuclei (%),[6],4.03% and 1.37%
same,Population Healthy Nuclei (%),[6],87.3% and 87.67%
same,Population Hoechst High Intensity Objects (%),[6],0%
same,Population Membrane Permeable-Phenotype (%),[6],1.15% and 3.52%
same,Population Mitochondria Different-Phenotype (%),[6],0% and 5.47%
same,Population Mitotic Cells (%),[6],53.49% and 46.88%
same,Population Normal (%),[6],100%
same,Population Pyknosed Nuclei (%),[6],8.67% and 10.96%
same,Population Tubulin-Different-Phenotype (%),[6],1.39% and 0%
Cn1cnc(-c2cnc(O[C@H]3CCN(C(=O)Cc4ccc(OC(F)(F)F)cc4)C[C@H]3F)c(C(N)=O)c2)c1,Population Apoptotic (%),[1],46.88% and 25%
same,Population Healthy Nuclei (%),[1],91.05% and 84.18%
same,Population Hoechst High Intensity Objects (%),[1],0%
same,Population Mitotic Cells (%),[1],53.12% and 75%
same,Population Normal (%),[1],100%
same,Population Pyknosed Nuclei (%),[1],8.42% and 13.56%
same,Population Apoptotic (%),[2],38.46% and 23.33%
same,Population Healthy Nuclei (%),[2],82.47% and 74.67%
same,Population Hoechst High Intensity Objects (%),[2],0.26% and 0%
same,Population Mitotic Cells (%),[2],61.54% and 76.67%
same,Population Normal (%),[2],99.74% and 100%
same,Population Pyknosed Nuclei (%),[2],16.75% and 20%
same,Population Apoptotic (%),[3],37.74% and 45.16%
same,Population Healthy Nuclei (%),[3],89.71% and 85.37%
same,Population Hoechst High Intensity Objects (%),[3],0.17% and 0%
same,Population Mitotic Cells (%),[3],62.26% and 54.84%
same,Population Normal (%),[3],99.83% and 100%
same,Population Pyknosed Nuclei (%),[3],9.09% and 12.6%
same,Population Apoptotic (%),[4],46.15% and 28.21%
same,Population Healthy Nuclei (%),[4],86.69% and 75.26%
same,Population Hoechst High Intensity Objects (%),[4],0% and 0.51%
same,Population Mitotic Cells (%),[4],53.85% and 71.79%
same,Population Normal (%),[4],100% and 99.49%
same,Population Pyknosed Nuclei (%),[4],12.36% and 20.1%
same,Population Apoptotic (%),[5],32.56% and 44.19%
same,Population Healthy Nuclei (%),[5],89.01% and 86.44%
same,Population Hoechst High Intensity Objects (%),[5],0% and 0.24%
same,Population Mitotic Cells (%),[5],67.44% and 55.81%
same,Population Normal (%),[5],100% and 99.76%
same,Population Pyknosed Nuclei (%),[5],7.88% and 10.41%
same,Population Apoptotic (%),[6],53.41% and 48.57%
same,Population Healthy Nuclei (%),[6],86.7% and 85.71%
same,Population Hoechst High Intensity Objects (%),[6],0%
same,Population Mitotic Cells (%),[6],46.59% and 51.43%
same,Population Normal (%),[6],100%
same,Population Pyknosed Nuclei (%),[6],9.51% and 11.63%
O=C1NCc2ccc3c(-c4cccc(Cl)c4)c[nH]c3c21,Population Apoptotic (%),[1],16.88% and 44.83%
same,Population Fragmented Nuclei (%),[1],2.23% and 1.96%
same,Population Healthy Nuclei (%),[1],76.32% and 79.08%
same,Population Hoechst High Intensity Objects (%),[1],0%
same,Population Membrane Permeable-Phenotype (%),[1],1.46% and 3.31%
same,Population Mitochondria Different-Phenotype (%),[1],0% and 8.26%
same,Population Mitotic Cells (%),[1],83.12% and 55.17%
same,Population Normal (%),[1],100%
same,Population Pyknosed Nuclei (%),[1],21.45% and 18.95%
same,Population Tubulin-Different-Phenotype (%),[1],1.46% and 2.48%
same,Total Cell Count,[1],359 and 153
same,Population Apoptotic (%),[2],31.03% and 23.81%
same,Population Fragmented Nuclei (%),[2],0.99% and 2.27%
same,Population Healthy Nuclei (%),[2],79.87% and 81.82%
same,Population Hoechst High Intensity Objects (%),[2],0%
same,Population Membrane Permeable-Phenotype (%),[2],2.89% and 3.7%
same,Population Mitochondria Different-Phenotype (%),[2],0% and 15.74%
same,Population Mitotic Cells (%),[2],68.97% and 76.19%
same,Population Normal (%),[2],100%
same,Population Pyknosed Nuclei (%),[2],19.14% and 15.91%
same,Population Tubulin-Different-Phenotype (%),[2],2.07% and 0.93%
same,Total Cell Count,[2],303 and 132
same,Population Apoptotic (%),[3],34.38% and 19.64%
same,Population Fragmented Nuclei (%),[3],3.92% and 1.72%
same,Population Healthy Nuclei (%),[3],66.59% and 66.09%
same,Population Hoechst High Intensity Objects (%),[3],0% and 0.57%
same,Population Membrane Permeable-Phenotype (%),[3],0.69% and 3.48%
same,Population Mitochondria Different-Phenotype (%),[3],0% and 8.7%
same,Population Mitotic Cells (%),[3],65.62% and 80.36%
same,Population Normal (%),[3],100% and 99.43%
same,Population Pyknosed Nuclei (%),[3],29.49% and 32.18%
same,Population Tubulin-Different-Phenotype (%),[3],1.73% and 2.61%
same,Total Cell Count,[3],434 and 175
same,Population Apoptotic (%),[4],50% and 28.3%
same,Population Fragmented Nuclei (%),[4],4.05% and 5.47%
same,Population Healthy Nuclei (%),[4],49.22% and 53.12%
same,Population Hoechst High Intensity Objects (%),[4],0.62% and 0%
same,Population Membrane Permeable-Phenotype (%),[4],0.63% and 8.82%
same,Population Mitochondria Different-Phenotype (%),[4],0% and 8.82%
same,Population Mitotic Cells (%),[4],50% and 71.7%
same,Population Normal (%),[4],99.38% and 100%
same,Population Pyknosed Nuclei (%),[4],46.73% and 41.41%
same,Population Tubulin-Different-Phenotype (%),[4],1.27% and 1.47%
same,Total Cell Count,[4],323 and 128
same,Population Apoptotic (%),[5],63.69% and 70.59%
same,Population Fragmented Nuclei (%),[5],9.74% and 8.94%
same,Population Healthy Nuclei (%),[5],47.18% and 43.58%
same,Population Hoechst High Intensity Objects (%),[5],0%
same,Population Membrane Permeable-Phenotype (%),[5],1.63% and 6.41%
same,Population Mitotic Cells (%),[5],36.31% and 29.41%
same,Population Normal (%),[5],100%
same,Population Pyknosed Nuclei (%),[5],43.08% and 47.49%
same,Population Tubulin-Different-Phenotype (%),[5],6.52% and 2.56%
same,Total Cell Count,[5],390 and 179
same,Population Apoptotic (%),[6],70.56% and 84.62%
same,Population Fragmented Nuclei (%),[6],6.99% and 3.12%
same,Population Healthy Nuclei (%),[6],38.3% and 46.09%
same,Population Hoechst High Intensity Objects (%),[6],0%
same,Population Membrane Permeable-Phenotype (%),[6],2.38% and 6.78%
same,Population Mitotic Cells (%),[6],29.44% and 15.38%
same,Population Normal (%),[6],100%
same,Population Pyknosed Nuclei (%),[6],54.71% and 50.78%
same,Population Tubulin-Different-Phenotype (%),[6],10.32% and 5.08%
same,Total Cell Count,[6],329 and 128
